These results are taken from article PMC9053741 (RSC Advances, 2020).

Broadly, the IC50 is the point on the concentration scale where inhibition reaches its midpoint.

In one assay the test system is LO2. Kind of assay: Cytotoxicity assay. Type of assay: cell-based. As to conditions: read-out: IC50 LO2.
Another assay concerns HepG-2. Briefly: Cytotoxicity assay. As to conditions: for IC50: read-out: IC50 HepG-2; for SI (selectivity indices): LO2 vs HepG-2, 48 h. The class given is cell-based, Human.
Assay [1] concerns HepG-2 cells. Kind of assay: Cell cycle distribution analysis. The class given is cell-based, Human. As to conditions: HepG-2, 5 μM, 24 h. An outline of the steps:
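HepG-2 seeded at 1 × 10^5 cells per mL, settled 12 h at 37 °C in 5% CO2. Exposed to 5 μM test compound for 24 h, washed with cold PBS (pH 7.4) and fixed in 75% EtOH for 12 h at −20 °C. Treated with RNase (2.5 mg mL−1), stained with propidium iodide for 0.5 h, then run on a flow cytometer, 10000 events per sample.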

The test system of assay [2] is transferrin receptor-1 (TfR1). Kind of assay: Western blot, TfR1 expression. Type of assay: cell-based, Human. As to conditions: HepG-2, 5 μM, 24 h. The essentials:
(§1)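 HepG-2 seeded at 1 × 10^5 cells per mL, grown 24 h, then given 5 μM test compound for 24 h. Cells washed in ice-cold PBS, lysed, and spun at 10000g for 15 min at 4 °C. Protein measured by […], separated by SDS-PAGE and transferred to PVDF on ice for 3 h. Blocked in 5% skim milk/TBST for 1 h at 25 °C, primary antibody overnight at 4 °C, secondary 1 h at 25 °C. ECL detection, normalized to β-actin and expressed relative to control. Student's t test.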
In general terms: In western blotting, separated proteins are transferred to a membrane and probed.

Another assay has as its system cyclin E. Briefly: Western blot, cyclin E expression. Type of assay: cell-based, Human. As to conditions: HepG-2, 5 μM, 24 h. The essentials:
as §1

Another assay deals with Cdk 2. Kind of assay: Western blot, Cdk 2 expression. As to conditions: HepG-2, 5 μM, 24 h. Type of assay: cell-based, Human. The essentials: as §1
The next assay deals with cyclin A. Kind of assay: Western blot, cyclin A expression. Type of assay: cell-based, Human. As to conditions: HepG-2, 5 μM, 24 h. The essentials: as §1
Assay [3] has as its system HepG-2 cells. Briefly: Cell apoptosis assay. Type of assay: cell-based, Human. As to conditions: HepG-2, 5 μM, 24 h. The essentials:
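HepG-2 (1 × 10^6 cells per mL) exposed to 5 μM test compound for 24 h at 37 °C in 5% CO2. Resuspended in binding buffer (140 mM NaCl, 2.5 mM CaCl2, 10 mM Hepes/NaOH, pH 7.4) and stained with Annexin V and PI for 20 min at room temperature using a kit protocol. Early and late apoptotic fractions measured by flow cytometry.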

Another assay concerns ferritin. Kind of assay: Western blot, ferritin expression. The class given is cell-based, Human. As to conditions: HepG-2, 5 μM, 24 h. An outline of the steps: as §1
Assay [4] relates to HepG-2 cells. Briefly: Intracellular ROS measurements. The class given is cell-based, Human. As to conditions: HepG-2, 5 μM, 24 h. An outline of the steps: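 Using a kit protocol, HepG-2 were incubated with 5 μM test compound in serum-free medium for 24 h at 37 °C. 2 μM H2DCF-DA was then added and cells washed with serum-free medium. Fluorescence measured by flow cytometry and expressed relative to untreated control.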

Read-outs that look alike come from different tables or passages of the source.

Regarding `NC1=N[N+]2=C(c3ccccc3)c3cccc[n+]3[Ga-2]2([Cl])([Cl])[S]1` [C1, Dichlorido[2-(phenyl(pyridin-2-yl)methylene)hydrazinecarbothioamide-N,N′,S]gallium(III)], the IC50 in the assay on LO2 (LO2 normal cells, 48 h, MTT) was found to be 33.8 ± 2.13 µM; in the assay with HepG-2 (HepG-2 cells, 48 h, MTT) it was 5.75 ± 0.54 µM.

For the compound `CNC1=N[N+]2=C(c3ccccc3)c3cccc[n+]3[Ga-2]2([Cl])([Cl])[S]1` [C2, Dichlorido[N-methyl-2-(phenyl(pyridin-2-yl)methylene)hydrazinecarbothioamide-N,N,S]-gallium(III)], the IC50 in the assay with LO2 (LO2 normal cells, 48 h, MTT) stood at 25.8 ± 2.93 µM; in the assay on HepG-2 (HepG-2 cells, 48 h, MTT) it was 2.76 ± 0.39 µM.

For the compound `CCNC1=N[N+]2=C(c3ccccc3)c3cccc[n+]3[Ga-2]2([Cl])([Cl])[S]1` [C3, Dichlorido[N-ethyl-2-(phenyl(pyridin-2-yl)methylene)hydrazinecarbothioamide-N,N,S]-gallium(III)], the 50% inhibitory concentration (IC50) in the assay on LO2 (LO2 normal cells, 48 h, MTT) is 26.6 ± 3.86 µM; in the assay with HepG-2 (HepG-2 cells, 48 h, MTT), 1.23 ± 0.09 µM.

Take `[Cl][Ga-2]12([Cl])[S]C(NC3CCCCC3)=N[N+]1=C(c1ccccc1)c1cccc[n+]12` [C4, Dichlorido[N-cyclohexyl-2-(phenyl(pyridin-2-yl)methylene)hydrazinecarbothioamide-N,N,S]-gallium(III)]: the IC50 in the assay on LO2 (LO2 normal cells, 48 h, MTT) is 20.4 ± 1.13 µM; in the assay on HepG-2 (HepG-2 cells, 48 h, MTT), 0.97 ± 0.02 µM.

Turning to `N.N.[Cl][Pt][Cl]` [Cisplatin, reference compound], the IC50 was 21.3 ± 2.35 µM with LO2 (LO2 normal cells, 48 h, MTT) and 22.4 ± 2.21 µM with HepG-2 (HepG-2 cells, 48 h, MTT).

For the compound `[Cl][Ga]([Cl])[Cl]` [GaCl3, reference compound], the concentration for half-maximal inhibition (IC50) in the assay with LO2 (LO2 normal cells, 48 h, MTT) was above 50 µM; in the assay with HepG-2 (HepG-2 cells, 48 h, MTT), above 50 µM. Also, the anticancer activity result in the assay on HepG-2 (50 μM) is “not observed”.

Turning to `NC(=S)NN=C(c1ccccc1)c1ccccn1` [L1, 2-(Phenyl(pyridin-2-yl)methylene)hydrazinecarbothioamide], the IC50 with LO2 (Homo sapiens, L02, 48 h) was 43.6 ± 2.84 µM; with HepG-2 (Homo sapiens, HepG2, 48 h), 11.3 ± 0.21 µM. In the assay with HepG-2, the “SI (selectivity indices)” value is reported as 3.84.

For `CNC(=S)NN=C(c1ccccc1)c1ccccn1` [L2, N-Methyl-2-(phenyl(pyridin-2-yl)methylene)hydrazinecarbothioamide], the half-inhibitory concentration (IC50) was found to be 35.8 ± 2.19 µM in the assay with LO2 (Homo sapiens, L02, 48 h) and 4.56 ± 0.11 µM with HepG-2 (Homo sapiens, HepG2, 48 h). The “SI (selectivity indices)” value in the assay on HepG-2 worked out at 7.84.

For the compound `CCNC(=S)NN=C(c1ccccc1)c1ccccn1` [L3, N-Ethyl-2-(phenyl(pyridin-2-yl)methylene)hydrazinecarbothioamide], the concentration for half-maximal inhibition (IC50) in the assay with LO2 (Homo sapiens, L02, 48 h) was 33 ± 3.64 µM; in the assay on HepG-2 (Homo sapiens, HepG2, 48 h), 2.43 ± 0.1 µM. Further, the “SI (selectivity indices)” value in the assay on HepG-2 is 13.57.

For the compound `S=C(NN=C(c1ccccc1)c1ccccn1)NC1CCCCC1` [L4, N-Cyclohexyl-2-(phenyl(pyridin-2-yl)methylene)hydrazinecarbothioamide], the concentration for half-maximal inhibition (IC50) worked out at 30.3 ± 2.16 µM in the assay with LO2 (Homo sapiens, L02, 48 h) and 1.32 ± 0.09 µM with HepG-2 (Homo sapiens, HepG2, 48 h). For the same compound, the “SI (selectivity indices)” value in the assay with HepG-2 was found to be 22.97.

Consider `CN(C)C(=S)NN=C(c1ccccc1)c1ccccn1` [L5, N,N-dimethyl-2-(phenyl(pyridin-2-yl)methylene)hydrazinecarbothioamide], for which the IC50 is 23.9 ± 2 µM with LO2 (Homo sapiens, L02, 48 h) and 0.57 ± 0.04 µM in the assay on HepG-2 (Homo sapiens, HepG2, 48 h). Further, in the assay on HepG-2, the “SI (selectivity indices)” value stood at 41.84.

Consider `CN(C(=S)NN=C(c1ccccc1)c1ccccn1)C1CCCCC1` [L6, N-Cyclohexyl-N-methyl-2-(phenyl(pyridin-2-yl)methylene)hydrazinecarbothioamide], for which the half-maximal inhibitory concentration (IC50) in the assay on LO2 (Homo sapiens, L02, 48 h) amounted to 11.5 ± 0.54 µM. In the assay with HepG-2 cells [1], the “G1 phase cell proportion” value is on record as “increase” and the “percentage of G2 phase cells compared to the vehicle-treated control” value is recorded as “reduced”. In addition, the “expression of TfR1 compared to the vehicle-treated control” value in [2] was “about 1.43 fold”. Besides, the “cyclin E expression level” value in the assay on cyclin E is “significant (p < 0.05) decreased”. In addition, the “Cdk 2 expression level” value with Cdk 2 is “significant (p < 0.05) decreased”. Besides, in the assay with cyclin A, the “cyclin A expression level” value is “significant (p < 0.05) decreased”. Further, in the assay with HepG-2 (Homo sapiens, HepG2, 48 h), the IC50 came out at 0.32 ± 0.02 µM. In the assay with HepG-2, the “SI (selectivity indices)” value was determined as 36.06. Further, the “percentage of early apoptosis and late apoptosis relative to the control” value in the assay with HepG-2 cells [3] was 24.87%. Besides, the “expression of ferritin relative to the control group” value in the assay with ferritin worked out at 0.72 fold. Moreover, the “percentage of intracellular ROS level relative to the control” value in the assay on HepG-2 cells [4] is listed as 17.12%.
